Measurements reported in ChEMBL document CHEMBL2163232, “4-Phenyl-7-azaindoles as potent, selective and bioavailable IKK2 inhibitors demonstrating good in vivo efficacy” (Bioorg Med Chem Lett, 2012).
pIC50: −log10 of the molar value. ≈ marks a conversion by molar mass, not a printed value. Calls of active or inactive are those of the source. The rule behind the calls is not given here.

Columns and labels:
[1] = target: T1, Inhibitor of nuclear factor kappa-B kinase subunit alpha (Homo sapiens, UniProt O15111); test: Inhibition of IKK1 in presence of 1 uM ATP
T1 sequence (O15111 whole entry): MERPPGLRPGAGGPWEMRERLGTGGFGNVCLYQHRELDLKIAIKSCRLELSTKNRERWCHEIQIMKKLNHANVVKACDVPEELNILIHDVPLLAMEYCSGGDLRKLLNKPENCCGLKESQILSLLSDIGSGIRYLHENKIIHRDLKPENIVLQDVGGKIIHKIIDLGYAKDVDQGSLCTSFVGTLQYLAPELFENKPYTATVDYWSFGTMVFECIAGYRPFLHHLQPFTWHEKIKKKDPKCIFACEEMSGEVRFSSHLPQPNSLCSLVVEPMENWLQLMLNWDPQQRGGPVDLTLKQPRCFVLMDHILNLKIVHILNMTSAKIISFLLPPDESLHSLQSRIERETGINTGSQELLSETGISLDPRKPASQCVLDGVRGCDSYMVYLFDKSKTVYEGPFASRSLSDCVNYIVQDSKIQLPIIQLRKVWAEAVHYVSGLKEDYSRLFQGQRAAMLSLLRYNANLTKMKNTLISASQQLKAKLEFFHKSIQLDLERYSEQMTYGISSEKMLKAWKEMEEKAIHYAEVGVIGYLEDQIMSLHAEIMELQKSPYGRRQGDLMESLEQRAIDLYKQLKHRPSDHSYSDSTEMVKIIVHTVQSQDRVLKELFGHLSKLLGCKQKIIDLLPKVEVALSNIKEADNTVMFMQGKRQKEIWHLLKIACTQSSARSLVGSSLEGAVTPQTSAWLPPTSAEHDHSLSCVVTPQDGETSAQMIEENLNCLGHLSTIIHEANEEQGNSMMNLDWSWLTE

[2] = Oral bioavailability in rat at 1 mg/kg; assay type: ADME, organism-based; settings: in vivo
Outline: (§1)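 Rat pharmacokinetics: 1 mg/kg given IV (n = 2) or orally (n = 1); clearance derived from the IV arm.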

[3] = target: T2, Inhibitor of nuclear factor kappa-B kinase subunit beta (Homo sapiens, UniProt O14920); test: Inhibition of IKK2 in presence of 1 uM ATP
T2 sequence (O14920 whole entry): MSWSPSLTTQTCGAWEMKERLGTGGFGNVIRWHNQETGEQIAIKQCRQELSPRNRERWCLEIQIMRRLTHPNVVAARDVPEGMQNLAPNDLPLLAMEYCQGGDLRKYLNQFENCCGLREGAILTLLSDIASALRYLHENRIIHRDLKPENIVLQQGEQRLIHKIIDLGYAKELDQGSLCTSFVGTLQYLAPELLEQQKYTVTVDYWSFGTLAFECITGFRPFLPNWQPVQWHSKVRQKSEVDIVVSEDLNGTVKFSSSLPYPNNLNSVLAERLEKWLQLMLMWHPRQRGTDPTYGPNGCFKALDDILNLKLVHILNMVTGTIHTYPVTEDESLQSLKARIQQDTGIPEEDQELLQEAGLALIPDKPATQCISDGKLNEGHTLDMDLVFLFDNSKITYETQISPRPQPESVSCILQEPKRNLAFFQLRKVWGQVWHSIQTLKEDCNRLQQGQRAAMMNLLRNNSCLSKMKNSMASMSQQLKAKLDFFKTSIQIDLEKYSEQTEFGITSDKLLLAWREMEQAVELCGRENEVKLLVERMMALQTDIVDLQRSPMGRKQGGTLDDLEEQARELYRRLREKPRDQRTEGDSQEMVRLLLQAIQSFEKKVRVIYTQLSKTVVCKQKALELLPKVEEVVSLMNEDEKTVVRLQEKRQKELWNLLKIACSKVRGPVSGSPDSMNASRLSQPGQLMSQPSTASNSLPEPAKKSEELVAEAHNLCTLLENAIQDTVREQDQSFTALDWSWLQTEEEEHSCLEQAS

Blood [4] = test: Inhibition of LPS-stimulated TNFalpha production in human Whole blood; assay type: functional, tissue-based
[5] = Clearance in rat at 1 mg/kg, iv; assay type: ADME, organism-based; set-up: dose 1 mg/kg, route intravenous; settings: in vivo; outline: as §1
[6] = Half life in rat at 1 mg/kg, iv; assay type: ADME, organism-based; set-up: dose 1 mg/kg, route intravenous; settings: in vivo; outline: as §1
[7] = Volume of distribution in rat; assay type: ADME, organism-based; settings: in vivo; outline: as §1
Albumin = Albumin (Homo sapiens, UniProt P02768); test: Binding affinity to human serum albumin; assay type: ADME; settings: isolated protein
[8] = target: T2, Inhibitor of nuclear factor kappa-B kinase subunit beta; test: Inhibition of IKK2 in human A549 cells assessed as inhibition of TNFalpha-induced NFKB activation; assay type: cell-based
[9] = Plasma protein binding in rat; assay type: ADME, cell-free; settings: read-out: PPB (converted)
Blood [10] = test: Inhibition of LPS-stimulated TNFalpha production in rat Whole blood; assay type: functional, tissue-based
Hepatocyte [11] = test: Intrinsic clearance in rat hepatocytes; assay type: ADME, cell-based, Liver
Rattus norvegicus [12] = test: Antiinflammatory activity in Lewis rat assessed as inhibition of LPS-induced neutrophil lung infiltration at 30 umol/kg, po administered 30 mins before LPS challenge relative to vehicle-treated control; assay type: functional, organism-based
Outline: (§2)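 Male Lewis rats (n = 4 per group, vehicle included) dosed orally at 10, 30 and 100 µmol/kg in 2% DMSO/0.5% methylcellulose with NaOH, 30 min before 20 min exposure to aerosolized 0.1 mg/ml E. coli 026:B6 LPS. Neutrophils in BAL fluid counted 4 h post-LPS by differential (Diff-Quick) and haemocytometer counts. Results given as % inhibition versus vehicle, ED50 derived; ANOVA with Dunnett's test.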

Cytochrome P450 3A4 = Cytochrome P450 3A4 (Homo sapiens, UniProt P08684); test: inhibition of CYP3A4; assay type: ADME
Cytochrome P450 1A2 = target: T3, Cytochrome P450 1A2 (Homo sapiens, UniProt P05177); test: inhibition of CYP1A2; assay type: ADME
T3 sequence (P05177 whole entry): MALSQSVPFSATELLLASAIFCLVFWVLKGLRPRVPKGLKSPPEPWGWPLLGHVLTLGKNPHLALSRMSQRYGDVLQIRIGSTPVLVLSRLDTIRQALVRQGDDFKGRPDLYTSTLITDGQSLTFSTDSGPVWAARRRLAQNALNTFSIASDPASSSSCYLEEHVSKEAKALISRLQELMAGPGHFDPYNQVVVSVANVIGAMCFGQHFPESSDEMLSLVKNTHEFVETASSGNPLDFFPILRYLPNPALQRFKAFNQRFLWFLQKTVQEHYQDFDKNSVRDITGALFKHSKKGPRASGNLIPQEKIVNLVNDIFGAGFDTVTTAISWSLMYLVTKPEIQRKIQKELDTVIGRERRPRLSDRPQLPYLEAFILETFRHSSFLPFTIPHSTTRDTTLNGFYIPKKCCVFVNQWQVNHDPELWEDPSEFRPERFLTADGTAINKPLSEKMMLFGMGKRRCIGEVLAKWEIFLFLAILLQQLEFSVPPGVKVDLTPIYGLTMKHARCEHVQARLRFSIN

[13] = target: Voltage-gated inwardly rectifying potassium channel KCNH2 (Homo sapiens, UniProt Q12809); test: Inhibition of human ERG
[14] = Fraction unbound in human plasma; assay type: ADME, cell-free
[15] = Plasma protein binding in human; assay type: ADME, cell-free; settings: read-out: PPB (converted)
Cytochrome P450 2C9 = Cytochrome P450 2C9 (Homo sapiens, UniProt P11712); test: inhibition of CYP2C9; assay type: ADME
Cytochrome P450 2D6 = Cytochrome P450 2D6 (Homo sapiens, UniProt P10635); test: inhibition of CYP2D6; assay type: ADME
[16] = Aqueous solubility of the compound; assay type: physicochemical; settings: aqueous solution
Rattus norvegicus [17] = test: Antiinflammatory activity in po dosed Lewis rat assessed as inhibition of LPS-induced neutrophil lung infiltration compound administered 30 mins before LPS challenge relative to vehicle-treated control; assay type: functional; outline: as §2
Hepatocyte [18] = test: Intrinsic clearance in human hepatocytes; assay type: ADME, cell-based, Liver

Chain of Voltage-gated inwardly rectifying potassium channel KCNH2 (Q12809 whole entry): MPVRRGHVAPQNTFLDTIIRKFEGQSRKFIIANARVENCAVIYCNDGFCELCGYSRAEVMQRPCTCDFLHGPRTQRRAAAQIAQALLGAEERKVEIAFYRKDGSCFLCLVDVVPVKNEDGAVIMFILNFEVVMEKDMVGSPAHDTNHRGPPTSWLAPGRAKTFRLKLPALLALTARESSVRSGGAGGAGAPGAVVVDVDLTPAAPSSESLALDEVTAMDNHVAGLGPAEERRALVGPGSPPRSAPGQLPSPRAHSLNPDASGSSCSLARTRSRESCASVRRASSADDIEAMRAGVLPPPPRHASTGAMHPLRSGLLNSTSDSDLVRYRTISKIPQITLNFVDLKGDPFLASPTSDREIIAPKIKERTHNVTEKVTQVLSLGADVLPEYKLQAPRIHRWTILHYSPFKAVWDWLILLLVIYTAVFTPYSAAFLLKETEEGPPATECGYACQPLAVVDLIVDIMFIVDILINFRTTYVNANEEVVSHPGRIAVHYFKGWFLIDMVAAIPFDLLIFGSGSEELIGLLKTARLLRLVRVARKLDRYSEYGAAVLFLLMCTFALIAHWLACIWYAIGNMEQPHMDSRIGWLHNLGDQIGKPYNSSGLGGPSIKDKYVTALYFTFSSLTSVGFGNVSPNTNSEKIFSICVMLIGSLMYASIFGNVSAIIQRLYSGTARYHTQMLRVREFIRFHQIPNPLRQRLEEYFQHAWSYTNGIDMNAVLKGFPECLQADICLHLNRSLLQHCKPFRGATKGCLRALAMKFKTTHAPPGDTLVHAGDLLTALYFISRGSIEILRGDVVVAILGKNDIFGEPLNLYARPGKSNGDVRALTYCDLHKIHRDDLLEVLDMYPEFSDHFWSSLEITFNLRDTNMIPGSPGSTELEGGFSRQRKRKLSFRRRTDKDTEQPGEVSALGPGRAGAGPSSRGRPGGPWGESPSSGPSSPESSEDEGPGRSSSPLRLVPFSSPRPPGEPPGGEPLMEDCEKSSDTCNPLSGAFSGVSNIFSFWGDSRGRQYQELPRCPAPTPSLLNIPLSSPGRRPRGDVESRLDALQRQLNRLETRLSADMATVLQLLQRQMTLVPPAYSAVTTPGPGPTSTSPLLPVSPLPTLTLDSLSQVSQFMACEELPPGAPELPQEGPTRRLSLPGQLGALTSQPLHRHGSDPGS
Chain of Albumin (P02768 whole entry): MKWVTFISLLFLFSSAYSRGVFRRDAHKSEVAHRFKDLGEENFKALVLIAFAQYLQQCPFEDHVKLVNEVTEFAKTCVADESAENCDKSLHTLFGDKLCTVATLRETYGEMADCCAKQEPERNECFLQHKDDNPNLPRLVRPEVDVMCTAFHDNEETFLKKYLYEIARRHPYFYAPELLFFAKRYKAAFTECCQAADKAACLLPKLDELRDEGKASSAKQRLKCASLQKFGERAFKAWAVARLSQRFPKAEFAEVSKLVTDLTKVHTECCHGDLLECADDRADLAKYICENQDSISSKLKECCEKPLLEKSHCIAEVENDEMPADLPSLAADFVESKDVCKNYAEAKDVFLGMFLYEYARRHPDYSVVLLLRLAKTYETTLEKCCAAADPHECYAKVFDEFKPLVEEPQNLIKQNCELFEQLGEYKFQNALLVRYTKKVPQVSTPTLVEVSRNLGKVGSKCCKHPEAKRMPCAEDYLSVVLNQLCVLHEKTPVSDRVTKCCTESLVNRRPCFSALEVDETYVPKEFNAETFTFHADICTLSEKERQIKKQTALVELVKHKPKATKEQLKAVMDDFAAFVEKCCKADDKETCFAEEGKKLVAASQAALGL
Chain of Cytochrome P450 3A4 (P08684 whole entry): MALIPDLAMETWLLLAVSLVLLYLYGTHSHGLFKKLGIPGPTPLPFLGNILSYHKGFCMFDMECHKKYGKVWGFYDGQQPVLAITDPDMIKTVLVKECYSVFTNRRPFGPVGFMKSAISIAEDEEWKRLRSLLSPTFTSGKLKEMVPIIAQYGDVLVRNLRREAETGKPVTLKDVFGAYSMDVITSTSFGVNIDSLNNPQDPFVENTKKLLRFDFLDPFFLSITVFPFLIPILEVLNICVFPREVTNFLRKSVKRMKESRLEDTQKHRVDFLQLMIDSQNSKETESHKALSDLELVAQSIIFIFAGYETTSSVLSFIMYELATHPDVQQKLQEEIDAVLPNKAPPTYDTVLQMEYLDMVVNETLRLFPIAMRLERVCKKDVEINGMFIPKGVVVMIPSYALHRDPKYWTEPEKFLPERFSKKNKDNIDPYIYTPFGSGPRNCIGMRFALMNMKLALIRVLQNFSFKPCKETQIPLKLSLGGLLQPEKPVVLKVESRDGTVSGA
Chain of Cytochrome P450 2C9 (P11712 whole entry): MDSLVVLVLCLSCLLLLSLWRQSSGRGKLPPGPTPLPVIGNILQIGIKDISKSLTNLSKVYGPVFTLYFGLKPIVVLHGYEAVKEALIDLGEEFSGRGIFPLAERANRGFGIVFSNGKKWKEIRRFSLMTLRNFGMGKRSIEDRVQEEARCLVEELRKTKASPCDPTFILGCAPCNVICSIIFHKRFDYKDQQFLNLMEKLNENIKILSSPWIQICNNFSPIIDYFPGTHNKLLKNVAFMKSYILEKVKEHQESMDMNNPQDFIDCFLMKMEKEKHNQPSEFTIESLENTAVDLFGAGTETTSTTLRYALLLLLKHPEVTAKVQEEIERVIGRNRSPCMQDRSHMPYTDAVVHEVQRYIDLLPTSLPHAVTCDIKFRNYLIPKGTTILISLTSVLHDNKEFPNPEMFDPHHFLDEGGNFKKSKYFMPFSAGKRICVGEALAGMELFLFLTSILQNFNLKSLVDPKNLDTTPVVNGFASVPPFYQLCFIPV
Chain of Cytochrome P450 2D6 (P10635 whole entry): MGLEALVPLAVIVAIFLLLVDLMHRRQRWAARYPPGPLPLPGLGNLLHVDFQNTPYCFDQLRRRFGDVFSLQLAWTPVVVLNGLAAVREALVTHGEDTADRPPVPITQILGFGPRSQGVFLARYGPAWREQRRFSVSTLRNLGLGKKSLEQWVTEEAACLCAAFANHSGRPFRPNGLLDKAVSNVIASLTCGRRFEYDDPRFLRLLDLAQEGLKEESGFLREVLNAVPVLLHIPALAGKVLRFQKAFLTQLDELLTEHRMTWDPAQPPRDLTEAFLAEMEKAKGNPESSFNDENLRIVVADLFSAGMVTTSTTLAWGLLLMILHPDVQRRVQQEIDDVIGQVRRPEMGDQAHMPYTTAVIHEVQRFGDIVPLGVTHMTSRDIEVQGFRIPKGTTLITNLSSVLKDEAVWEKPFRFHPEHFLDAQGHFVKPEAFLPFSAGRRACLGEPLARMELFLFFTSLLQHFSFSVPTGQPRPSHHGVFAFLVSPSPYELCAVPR

Row | Structure (SMILES) | pIC50 [1] | pIC50 [3] | pIC50 (Blood [4]) | also measured
1 | C[C@@H](CO)NS(=O)(=O)c1ccc(-c2ccnc3[nH]c(C4CC4)cc23)cc1 | 6.60 | 8.10 | 6.30 | bioavailability [2]: 29%; clearance [5]: 15 mL/min/kg; half-life [6]: 54 min
2 | C[C@@H](CO)NS(=O)(=O)c1ccc(-c2ccnc3[nH]c(C(F)(F)F)cc23)cc1 | 6.50 | 7.70 | 5.90 | bioavailability [2]: 83%; clearance [5]: 7 mL/min/kg; half-life [6]: 192 min
3 | Cc1cc2c(-c3ccc(S(=O)(=O)NC4CCS(=O)(=O)CC4)nc3)ccnc2[nH]1 | 8.10 | 7.90 | 6.40 | 
4 | CC(C)c1cc2c(-c3ccc(S(=O)(=O)NCCO)cc3)ccnc2[nH]1 | 6.40 | 8.10 | 5.80 | Vd [7]: 0.8 L/kg; bioavailability [2]: 18%; clearance [5]: 39 mL/min/kg; half-life [6]: 27 min
5 | CC(C)c1cc2c(-c3ccc(S(=O)(=O)NC4CCS(=O)(=O)CC4)cc3)ccnc2[nH]1 | 8.20 | 8.20 | 6.60 | 
6 | O=S1(=O)CCC(NS(=O)(=O)c2ccc(-c3ccnc4[nH]c(C5CCNCC5)cc34)cc2)CC1 | 7.50 | 7.80 | 6.20 | 
7 | Cc1cc2c(-c3ccc(S(=O)(=O)NC4CCS(=O)(=O)CC4)cc3)ccnc2[nH]1 |  |  | 6.40 | 
8 | CC(C)(O)CNS(=O)(=O)c1ccc(-c2ccnc3[nH]c(C4CC4)cc23)cc1 | 6.50 | 8.20 | 6.00 | bioavailability [2]: 100%; clearance [5]: 14 mL/min/kg; half-life [6]: 42 min
9 | O=S1(=O)CCC(NS(=O)(=O)c2ccc(-c3ccnc4[nH]c(Cn5ccnn5)cc34)cc2)CC1 | 7.30 | 7.80 | 5.90 | 
10 | O=S(=O)(NCCO)c1ccc(-c2ccnc3[nH]c(C(F)(F)F)cc23)cc1 | 6.70 | 7.80 | 5.60 | 
11 | Cc1cc2c(-c3ncc(S(=O)(=O)NC4CCS(=O)(=O)CC4)cn3)ccnc2[nH]1 | 6.80 | 6.10 | 5.50 | 
12 | CN(C)Cc1cc2c(-c3ccc(S(=O)(=O)NC4CCS(=O)(=O)CC4)cc3)ccnc2[nH]1 | 7.00 | 7.70 | 5.90 | 
13 | CC(C)(C)c1cc2c(-c3ccc(S(=O)(=O)NCCO)cc3)ccnc2[nH]1 | 6.10 | 7.70 | 6.00 | 
14 | Cc1cc2c(-c3ccc(S(=O)(=O)NC4CCS(=O)(=O)CC4)cn3)ccnc2[nH]1 | 7.10 | 7.10 | 6.00 | 
15 | Cc1cc2c(-c3ccc(S(=O)(=O)N(C)CCO)cc3)ccnc2[nH]1 |  |  | 5.50 | Activity (Albumin): 91%; pIC50 [8]: 6.10
16 | CC(C)(C)c1cc2c(-c3ccc(S(=O)(=O)NC4CCS(=O)(=O)CC4)cc3)ccnc2[nH]1 | 7.60 | 8.10 | 6.20 | 
17 | O=S(=O)(NCCO)c1ccc(-c2ccnc3[nH]c(C4CC4)cc23)cc1 | 6.70 | 8.10 | 5.90 | Vd [7]: 0.6 L/kg; fraction unbound [9]: 0.024; pIC50 [8]: 6.70; pIC50 (Blood [10]): 5.20; CLH (Hepatocyte [11]): < 1 mL/min/g; inhibition (Rattus norvegicus [12]): Active; pIC50 (Cytochrome P450 3A4): < 5.00; pIC50 (Cytochrome P450 1A2): < 5.00; pIC50 [13]: < 4.30; bioavailability [2]: 49%; fraction unbound [14]: 0.07; fraction unbound [15]: 0.066; pIC50 (Cytochrome P450 2C9): 5.15; clearance [5]: 13 mL/min/kg; pIC50 (Cytochrome P450 2D6): < 5.00; solubility [16]: 64 µM (≈ 22.9 µg/mL); ED50 (Rattus norvegicus [17]): 28.2 µmol/kg; inhibition (Rattus norvegicus [17]): Dose-dependent effect; half-life [6]: 36 min; CLH (Hepatocyte [18]): < 1 mL/min/g
18 | Cc1cc2c(-c3ccc(S(=O)(=O)NCCO)cc3)ccnc2[nH]1 |  |  | 5.60 | 
19 | Cc1cc2c(-c3ccc(S(=O)(=O)NCC(C)(C)O)cc3)ccnc2[nH]1 | 6.70 | 8.00 | 6.00 | bioavailability [2]: 32%; clearance [5]: 70 mL/min/kg; half-life [6]: 36 min
20 | O=S1(=O)CCC(NS(=O)(=O)c2ccc(-c3ccnc4[nH]c(C5CC5)cc34)cc2)CC1 | 8.20 | 8.40 | 6.60 | 
21 | CCc1cc2c(-c3ccc(S(=O)(=O)NC4CCS(=O)(=O)CC4)cc3)ccnc2[nH]1 | 8.20 | 8.30 | 6.40 | 
